Measured values published in ChEMBL document CHEMBL3351523 (Bioorg Med Chem, 2014).

What was measured:
[1] = Cytotoxicity against mock-infected human MT4 cells after 96 hrs by MTT assay; format: cell-based
In short: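 Exponentially growing MT-4 cells were seeded at 1 × 10^5 cells/mL in RPMI-1640 with 10% FBS and held at 37 °C, 5% CO2 with serial compound dilutions. Viability was read by MTT after 96 h. CC50 from linear regression against untreated controls.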

[2] = system: Human immunodeficiency virus 1; assay: Antiviral activity against HIV1 infected in human MT4 cells assessed as inhibition of virus-induced cytopathogenicity after 4 days by MTT assay; format: functional, organism-based; settings: Human immunodeficiency virus 1, MT4, 96 h
In short: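 MT-4 cells (1 × 10^4/well in RPMI) were infected acutely with HIV-1 IIIB, 100 CCID50 (m.o.i. 0.01), with serial dilutions from 100 µM, 1:5. After 4 days at 37 °C, protection from virus-induced cytopathogenicity was read by MTT. EC50 came from linear regression against untreated controls.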

[3] = Cytotoxicity against mock-infected MDBK cells after 48 to 96 hrs by MTT assay; format: cell-based, Bos taurus; settings: cattle
In short: (§1)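 Mock-infected MDBK (6 × 10^5 cells/mL; MEM-E, 10% horse serum, 1 mM pyruvate) or BHK (1 × 10^6 cells/mL; MEM-E, 10% FBS) cells were incubated at 37 °C, 5% CO2 with serial dilutions from 100 µM, 1:5. Viability by MTT after 48–96 h. CC50 from linear regression against untreated controls.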

[4] = system: Bovine viral diarrhea virus 1; assay: Antiviral activity against Bovine viral diarrhea virus infected in MDBK cells assessed as inhibition of virus-induced cytopathogenicity after 3 to 4 days by MTT assay; format: functional, organism-based; settings: Bovine viral diarrhea virus isolates and strains
[5] = Cytotoxicity against mock-infected BHK21 cells after 48 to 96 hrs by MTT assay; format: functional; settings: Mesocricetus auratus, BHK-21; in short: as §1
Yellow fever virus = assay: Antiviral activity against Yellow fever virus infected in BHK21 cells assessed as inhibition of virus-induced cytopathogenicity after 3 to 4 days by MTT assay; format: functional, organism-based; settings: BHK-21
Reovirus sp. = assay: Antiviral activity against Reovirus type-1 infected in BHK21 cells assessed as inhibition of virus-induced cytopathogenicity after 3 to 4 days by MTT assay; format: functional, organism-based; settings: BHK-21
[6] = Cytotoxicity against mock-infected african green monkey Vero 76 cells after 48 to 96 hrs by MTT assay; format: cell-based; settings: chlorocebus sabaeus, mock-infected Vero 76 cells
Coxsackievirus B5 = assay: Antiviral activity against Coxsackievirus B5 infected in african green monkey Vero 76 cells assessed as reduction in plaque number after 3 days by plaque reduction assay; format: functional, organism-based; settings: Enterovirus B, 72 h
Poliovirus 1 = assay: Antiviral activity against Poliovirus type 1 Sabin strain infected in african green monkey Vero 76 cells assessed as reduction in plaque number after 2 days by plaque reduction assay; format: functional, organism-based; settings: Enterovirus C, 48 h
[7] = system: Respiratory syncytial virus; assay: Antiviral activity against Respiratory syncytial virus infected in african green monkey Vero 76 cells assessed as reduction in plaque number after 5 days by plaque reduction assay; format: functional, organism-based; settings: human respiratory syncytial virus, 120 h
[8] = system: Vesicular stomatitis virus; assay: Antiviral activity against Vesicular stomatitis virus infected in african green monkey Vero 76 cells assessed as reduction in plaque number after 2 days by plaque reduction assay; format: functional, organism-based; settings: 48 h
Vaccinia virus = assay: Antiviral activity against Vaccinia Virus infected in african green monkey Vero 76 cells assessed as reduction in plaque number after 3 days by plaque reduction assay; format: functional, organism-based; settings: Orthopoxvirus vaccinia, 72 h
Human alphaherpesvirus 1 = assay: Antiviral activity against HSV1 infected in african green monkey Vero 76 cells assessed as reduction in plaque number after 3 days by plaque reduction assay; format: functional, organism-based; settings: Human alphaherpesvirus 1, Vero, 72 h
[9] = Selectivity index, ratio of CC50 for african green monkey Vero 76 cells to EC50 for Coxsackievirus B5; format: toxicity, cell-based; settings: read-out: Ratio CC50/EC50
In short: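 Mock-infected Vero-76 cells were tested in parallel on the same 24-well plates as the plaque assays (seeding 4 × 10^5 cells/mL, D-MEM with FBS), with serial compound dilutions at 37 °C, 5% CO2. Viability was read after 48–96 h by crystal violet staining. CC50 by linear regression; selectivity index = Vero-76 CC50/EC50 for CVB-5 or RSV.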

Row | SMILES | CC50 at 96 h [1] | EC50 [2] | CC50 [3] | EC50 [4] | CC50 [5] | EC50 (Yellow fever virus) | EC50 (Reovirus sp.) | CC50 [6] | EC50 (Coxsackievirus B5) | EC50 (Poliovirus 1) | EC50 [7] | EC50 [8] | EC50 (Vaccinia virus) | EC50 (Human alphaherpesvirus 1) | selectivity ratio [9]
1 | c1ccc(-c2nc3ccccc3n2[C@H]2CCCN3CCCC[C@H]23)cc1 | > 100 µM | > 100 µM | > 100 µM | > 100 µM | > 100 µM | > 100 µM | > 100 µM | ≥ 100 µM | 80 µM | > 100 µM | > 100 µM | 68 µM | > 100 µM | > 100 µM | > 1.25
2 | Clc1ccc2nc(-c3ccccc3)n([C@@H]3CCCN4CCCC[C@H]34)c2c1 | > 100 µM | > 100 µM | > 100 µM | 40 µM | > 100 µM | > 100 µM | > 100 µM | ≥ 100 µM | 32 µM | > 100 µM | > 100 µM | > 100 µM | > 100 µM | > 100 µM | > 3.12
3 | FC(F)(F)c1ccc2c(c1)nc(-c1ccc(Cl)cc1)n2C[C@@H]1CCCN2CCCC[C@H]12 | 24 µM | > 100 µM | 40 µM | > 100 µM | 75 µM | > 100 µM | > 100 µM | 24 µM | 14 µM | > 100 µM | > 100 µM | > 100 µM | > 100 µM | > 100 µM | 1.71
4 | c1ccc2[nH]c(C[C@H]3CCCN4CCCC[C@H]34)nc2c1 | > 100 µM | > 100 µM | > 100 µM | > 100 µM | > 100 µM | > 100 µM | > 100 µM | > 100 µM | > 100 µM | > 100 µM | > 100 µM | > 100 µM | > 100 µM | > 100 µM | 
5 | c1ccc2[nH]c(CCCC3NCC4CNCC3C4)nc2c1 (stereo not given) | > 100 µM | > 100 µM | > 100 µM | > 100 µM | > 100 µM | > 100 µM | > 100 µM | > 100 µM | > 100 µM | > 100 µM | > 100 µM | > 100 µM | > 100 µM | > 100 µM | 
6 | Clc1ccc2[nH]c(CCCC3NCC4CNCC3C4)nc2c1 (stereo not given) | > 100 µM | > 100 µM | > 100 µM | > 100 µM | > 100 µM | 25 µM | > 100 µM | > 100 µM | > 100 µM | > 100 µM | > 100 µM | > 100 µM | > 100 µM | > 100 µM | 
7 | c1ccc2[nH]c(CCCC3NCC4CC3CN3CCCCC43)nc2c1 (stereo not given) | > 100 µM | > 100 µM | > 100 µM | 94 µM | > 100 µM | 87 µM | > 100 µM | > 100 µM | > 100 µM | > 100 µM | > 100 µM | > 100 µM | > 100 µM | > 100 µM | 
8 | Clc1ccc2[nH]c(CCCC3NCC4CC3CN3CCCCC43)nc2c1 (stereo not given) | 51 µM | > 100 µM | 56 µM | > 100 µM | 18 µM | > 100 µM | > 100 µM | 59 µM | > 100 µM | > 100 µM | > 100 µM | > 100 µM | > 100 µM | > 100 µM | 
9 | FC(F)(F)c1ccc2c(c1)nc(CC1=CCCC1)n2C[C@@H]1CCCN2CCCC[C@H]12 | 5 µM | > 100 µM | 50 µM | > 100 µM | 30 µM | > 100 µM | > 100 µM | > 100 µM | > 100 µM | > 100 µM | > 100 µM | > 100 µM | > 100 µM | 30 µM | 
10 | CCOCc1nc2ccccc2[nH]1 | > 100 µM | > 100 µM | > 100 µM | > 100 µM | > 100 µM | > 100 µM | > 100 µM | > 100 µM | > 100 µM | > 100 µM | > 100 µM | > 100 µM | > 100 µM | > 100 µM | 
11 | c1ccc(-n2c(C[C@@H]3CCCN4CCCC[C@H]34)nc3ccccc32)cc1 | 33 µM | > 100 µM | > 100 µM | 89 µM | 30 µM | > 100 µM | > 100 µM | > 100 µM | 49 µM | > 100 µM | > 100 µM | > 100 µM | > 100 µM | > 100 µM | > 2.04
12 | CCc1nc2ccccc2[nH]1 | > 100 µM | > 100 µM | > 100 µM | > 100 µM | > 100 µM | > 100 µM | > 100 µM | > 100 µM | > 100 µM | > 100 µM | > 100 µM | > 100 µM | > 100 µM | > 100 µM | 
13 | C[C@@]1(O)[C@H](O)[C@@H](CO)O[C@H]1n1cnc2c(=O)[nH]c(N)nc21 [2'-B-METHYL-GUANOSINE] | > 100 µM |  | > 100 µM |  | 90 µM | > 100 µM | 2.4 µM | > 100 µM | 20 µM | > 100 µM | > 100 µM | > 100 µM | > 100 µM | > 100 µM | > 5
